Calls of active or inactive are those of the source. How the calls were made is not given here.

Series [1] is described as follows: Cytotoxicity against human MT4 cells after 96 hrs by MTT assay. It is filed as cell-based. As to conditions: MT4 cells. The essentials:
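Exponentially growing MT-4 cells at 1 × 10^5 cells/mL in RPMI-1640 with 10% FCS, exposed to serial compound dilutions at 37 °C, 5% CO2. Viability by MTT after 96 h; CC50 is the concentration reducing viability of mock-infected cells by 50%.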
(In general: Tetrazolium assays rely on reduction of a dye to a coloured formazan, in cell work by metabolically active cells.)

A short description of series [2]: Cytotoxicity against MDBK cells after 48 to 96 hrs by MTT assay. In kind it is cell-based, Bos taurus. The following applies: cattle, MDBK cells. In a few lines: (§1)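 Cell seeding: MDBK at 6 × 10^5 cells/mL in MEM-E with 10% horse serum and 1 mM Na pyruvate; BHK at 1 × 10^6 cells/mL in MEM-E with 10% FBS. Serial compound dilutions, 37 °C, 5% CO2. Viability of mock-infected cells by MTT after 48–96 h; CC50 is the concentration reducing viability by 50%.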

Series [3] can be described thus: Cytotoxicity against BHK cells after 48 to 96 hrs by MTT assay. In kind it is cell-based, Mesocricetus auratus. The following applies: hamster. In a few lines:
as §1

Series [4] is described as follows: Cytotoxicity against african green monkey Vero cells. In kind it is cell-based. As to conditions: chlorocebus sabaeus. In a few lines:
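Vero 76 monolayers exposed to serial compound dilutions, run in parallel on the same 24-well plates as the plaque-reduction assays. CC50 is the concentration reducing viability of mock-infected cells by 50%.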

Series [5] concerns Human immunodeficiency virus 1. The experiment in a line: Antiviral activity against HIV1 3B infected in human MT4 cells assessed as protection from virus-induced cytopathogenicity after 4 days by MTT method. It is filed as functional, organism-based. In a few lines:
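MT-4 cells, 1 × 10^4/well in RPMI with or without serial compound dilutions, infected with HIV-1 IIIB, 100 CCID50 (m.o.i. 0.01). Protection from virus-induced cytopathogenicity read by MTT.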

Series [6] concerns Vesicular stomatitis virus. Put plainly: Antiviral activity against VSV Indiana lab infected in african green monkey Vero cells after 2 days by plaque reduction assay. In kind it is functional, organism-based.
In series [7] the test system is Bovine viral diarrhea virus 1. The experiment in a line: Antiviral activity against Bovine viral diarrhea virus NADL infected in MDBK cells assessed as protection from virus-induced cytopathogenicity after 3 to 4 days by MTT method. In kind it is functional, organism-based, Bovine viral diarrhea virus 1-NADL. The following applies: Bovine viral diarrhea virus isolates and strains, MDBK. The essentials:
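Cytopathogenicity protection assay. MDBK cells at 3 × 10^4/well, grown overnight to confluence. Infected with BVDV NADL at m.o.i. 0.01 in MEM-E with 0.5% inactivated FBS, 1 mM Na pyruvate and 1% kanamycin. Serial compound dilutions added after 1 h. After 3–4 days at 37 °C, viability read by MTT; EC50 is the concentration giving 50% protection.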

Another series concerns Yellow fever virus. The experiment in a line: Antiviral activity against Yellow fever virus 17D infected in BHK cells assessed as protection from virus-induced cytopathogenicity after 3 to 4 days by MTT method. It is filed as functional, organism-based. A general note: Damage to the host cells serves as the signal in cytopathic effect assays.
A further series relates to Coxsackievirus B2. The experiment in a line: Antiviral activity against Human coxsackievirus B2 Ohio-1 infected in african green monkey Vero cells after 3 days by plaque reduction assay. It is filed as functional, organism-based, Coxsackievirus B2 (strain Ohio-1). The following applies: Enterovirus B, Vero, 72 h. The essentials: (§2)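 Plaque reduction assay. Vero 76 cells at 2 × 10^5/well, grown overnight to confluence in D-MEM with 10% FBS. Infected 2 h with 50–100 PFU/well, unadsorbed virus removed. Overlay of D-MEM with 1% inactivated FBS and 0.75% methylcellulose, with or without serial compound dilutions. Incubated at 37 °C for 3 days (HSV-1 KOS, CVB-2 Ohio-1) or 5 days (RSV A2). Fixed and stained with crystal violet in 50% ethanol; plaques counted; EC50 by linear regression.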
Background: Plaque reduction counts the foci of infection that form in a cell layer.

A further series concerns Poliovirus 1. Put plainly: Antiviral activity against Polio virus type1 Sabin strain Chat infected in african green monkey Vero cells after 2 days by plaque reduction assay. In kind it is functional, organism-based, Human poliovirus 1 strain Sabin. As to conditions: Enterovirus C, 48 h.
The test system of a further series is Human alphaherpesvirus 1. Put plainly: Antiviral activity against HSV1 KOS infected in african green monkey Vero cells after 3 days by plaque reduction assay. In kind it is functional, organism-based. The following applies: Human alphaherpesvirus 1, KOS, 72 h. The essentials: as §2
The test system of series [8] is Respiratory syncytial virus. The experiment in a line: Antiviral activity against RSV A2 infected in african green monkey Vero cells after 5 days by plaque reduction assay. In kind it is functional, organism-based. The following applies: human respiratory syncytial virus, A2, Vero, 120 h. The essentials:
as §2

In the next series the test system is Vaccinia virus. Put plainly: Antiviral activity against Vaccinia virus Elstree-Lister infected in african green monkey Vero cells after 3 days by plaque reduction assay. The following applies: Orthopoxvirus vaccinia, 72 h. In kind it is functional, organism-based.

One may read the CC50 as the concentration at which the toxic effect on the cells reaches its halfway point. The term EC50 denotes the midpoint of the concentration-response curve. In series [1], `COc1ccc(-c2nc3cc(C(F)(F)F)ccc3[nH]2)c(N)c1` came in with a CC50 at 96 h of 5 µM. Further, the CC50 is 4 µM in series [2], at least 100 µM in series [3] and 50 µM in [4]. Moreover, the result in series [5] and in series [6] was inactive. Further, the 50% effective concentration (EC50) in series [7] is over 4 µM; in the series with Yellow fever virus, 20 µM; in the series on Coxsackievirus B2 it was 6 µM; in the series with Poliovirus 1, 18 µM; in the series on Human alphaherpesvirus 1 it was over 50 µM; in [8], over 50 µM. In addition, the EC50 in the series on Vaccinia virus is over 50 µM.

As to `Cn1c(-c2ccc([N+](=O)[O-])cc2)nc2cc(C(F)(F)F)ccc21`, the CC50 at 96 h in series [1] is at least 100 µM. Moreover, the CC50 in series [2], in series [3] and in [4] was over 100 µM each time. Also, the outcome in series [5] and in series [6] was inactive. The concentration for a half-maximal effect (EC50) (in [7]; with Yellow fever virus; in the series on Coxsackievirus B2; in the series with Poliovirus 1; in the series on Human alphaherpesvirus 1; in series [8]) was over 100 µM throughout. Also, the EC50 in the series with Vaccinia virus was over 100 µM.

As to `O=[N+]([O-])c1ccc(-c2nc3cc(C(F)(F)F)ccc3n2C2CCCCC2)cc1`, the CC50 at 96 h in [1] was 49 µM. Also, the CC50 is 68 µM in series [2], over 100 µM in [3] and over 100 µM in series [4]. Besides, the outcome in series [5] and in [6] was inactive. Also, the half-maximal effective concentration (EC50) in series [7] is 60 µM; in the series on Yellow fever virus, over 100 µM; in the series on Coxsackievirus B2, 45 µM; in the series on Poliovirus 1, over 100 µM; in the series with Human alphaherpesvirus 1, over 100 µM; in [8], over 100 µM. Besides, the EC50 in the series with Vaccinia virus was found to be 87 µM.

Compound `COc1ccc(-c2nc3cc([N+](=O)[O-])ccc3[nH]2)c(OC)c1` displayed a CC50 at 96 h in [1] of over 100 µM. The CC50 in [2], in series [3] and in [4] was over 100 µM each time. The result in series [5] and in series [6] was inactive. The EC50 in series [7] was 45 µM; in the series with Yellow fever virus, over 100 µM; in the series with Coxsackievirus B2, over 100 µM; in the series on Poliovirus 1 it was over 100 µM; in the series on Human alphaherpesvirus 1, over 100 µM; in [8], over 100 µM. Moreover, the EC50 with Vaccinia virus is over 100 µM.

In series [1], `COc1ccc(-c2nc3cc(Cl)c(Cl)cc3[nH]2)c(N)c1` returned a CC50 at 96 h of 3 µM. Besides, the values for the 50% cytotoxic concentration (CC50) in [2], in series [3] and in series [4] were 6.5 µM, over 100 µM and 75 µM, respectively. For the same compound, the outcome in [5] and in [6] was inactive. Moreover, the EC50 in [7] is over 6.5 µM; in the series with Yellow fever virus it was over 100 µM; with Coxsackievirus B2, over 75 µM; with Poliovirus 1, over 75 µM; in the series with Human alphaherpesvirus 1, over 75 µM; in series [8], over 75 µM. The EC50 with Vaccinia virus is over 75 µM.

With `Fc1cccc(F)c1-c1nc2cc(Cl)c(Cl)cc2[nH]1`, the CC50 at 96 h in series [1] was 17 µM. Also, the results for the CC50 in [2], in [3] and in [4] were 43 µM, over 100 µM and over 100 µM, respectively. The outcome in series [5] and in [6] was inactive. The EC50 in series [7] was over 43 µM; in the series on Yellow fever virus, over 100 µM; in the series with Coxsackievirus B2, 30 µM; with Poliovirus 1, over 100 µM; in the series with Human alphaherpesvirus 1, over 100 µM; in series [8], over 100 µM. The half-maximal effective concentration (EC50) in the series on Vaccinia virus is over 100 µM.

Compound `Fc1ccc(-c2nc3cc(C(F)(F)F)ccc3[nH]2)cc1` registered a CC50 at 96 h in [1] of 22 µM. In addition, the CC50 in [2] was 19 µM; in series [3], 25 µM; in series [4], 60 µM. Also, the result in series [5] and in series [6] was inactive. For the same compound, the 50% effective concentration (EC50) was over 19 µM in [7]; over 25 µM in the series with Yellow fever virus; 13 µM in the series with Coxsackievirus B2; over 60 µM in the series on Poliovirus 1; over 60 µM with Human alphaherpesvirus 1; over 60 µM in [8]. The compound further came in with an EC50 in the series on Vaccinia virus of 8 µM.
